The text below walks through data of ChEMBL document CHEMBL3877308, “Design, synthesis and in vitro biological evaluation of oligopeptides targeting E. coli type I signal peptidase (LepB)” (Bioorg Med Chem, 2017).

For data set [1], the target named is Signal peptidase I (Escherichia coli K-12, UniProt P00803). Put plainly: Inhibition of full length Escherichia coli His6-tagged LepB expressed in Escherichia coli C43(DE3) using dabcyl-VEVGGTATAGAFSRPGLE-(EDANS) as substrate preincubated for 10 mins followed by substrate addition measured for 2 hrs by FRET assay. The method in brief: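 Enzyme extracted from the membrane fraction with 1% reduced Triton X-100 and purified by metal-chelation chromatography in 0.5% detergent. Enzyme (final ~50 nM) was pre-incubated with compound for 10 min at 22 °C. The linear rise in EDANS donor fluorescence (dabcyl acceptor) was then followed at 22 °C for 2 h. IC50 came from non-linear regression of sigmoidal rate-versus-concentration curves.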
Signal peptidase I, sequence (P00803 whole entry): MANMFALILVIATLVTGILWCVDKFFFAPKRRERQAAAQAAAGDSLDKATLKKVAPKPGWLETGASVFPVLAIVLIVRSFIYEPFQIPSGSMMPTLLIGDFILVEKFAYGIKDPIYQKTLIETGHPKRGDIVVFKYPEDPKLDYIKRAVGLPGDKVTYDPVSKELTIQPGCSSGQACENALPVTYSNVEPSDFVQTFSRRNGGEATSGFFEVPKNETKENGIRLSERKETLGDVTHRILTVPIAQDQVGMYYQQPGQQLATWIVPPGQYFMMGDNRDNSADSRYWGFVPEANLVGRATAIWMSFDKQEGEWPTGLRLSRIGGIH

Data set [2] addresses Signal peptidase I (Escherichia coli K-12) (UniProt P00803). The data set can be described thus: Inhibition of full length Escherichia coli His6-tagged LepB expressed in Escherichia coli C43(DE3) at 100 uM using dabcyl-VEVGGTATAGAFSRPGLE-(EDANS) as substrate preincubated for 10 mins followed by substrate addition measured for 2 hrs by FRET assay relative to control. The method in brief: (§1)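 Enzyme came from the membrane fraction, extracted with 1% reduced Triton X-100 and purified by metal-chelation chromatography in 0.5% detergent. FRET pair was dabcyl acceptor and EDANS donor. EcLepB (final about 50 nM) was pre-incubated with compound 10 min at 22 °C. Reaction was then run with 8 µM substrate, following the linear fluorescence increase at 22 °C for 2 h.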

The target is the same in data set [3]. Put plainly: Inhibition of full length Escherichia coli His6-tagged LepB expressed in Escherichia coli C43(DE3) assessed as residual activity at 100 uM using dabcyl-VEVGGTATAGAFSRPGLE-(EDANS) as substrate preincubated for 10 mins followed by substrate addition measured for 2 hrs by FRET assay relative to control. Put shortly: as §1
Data set [4] shares this target. Put plainly: Inhibition of full length Escherichia coli His6-tagged LepB expressed in Escherichia coli C43(DE3) assessed as residual activity at 50 uM using dabcyl-VEVGGTATAGAFSRPGLE-(EDANS) as substrate preincubated for 10 mins followed by substrate addition measured for 2 hrs by FRET assay relative to control. Put shortly:
as §1

For data set [5] the target is unchanged. The data set can be described thus: Inhibition of full length Escherichia coli His6-tagged LepB expressed in Escherichia coli C43(DE3) assessed as residual activity at 25 uM using dabcyl-VEVGGTATAGAFSRPGLE-(EDANS) as substrate preincubated for 10 mins followed by substrate addition measured for 2 hrs by FRET assay relative to control. Put shortly:
as §1

Data set [6] has the same target. The data set can be described thus: Inhibition of full length Escherichia coli His6-tagged LepB expressed in Escherichia coli C43(DE3) assessed as residual activity at 12.5 uM using dabcyl-VEVGGTATAGAFSRPGLE-(EDANS) as substrate preincubated for 10 mins followed by substrate addition measured for 2 hrs by FRET assay relative to control. The method in brief: as §1

For data set [7] the target is unchanged. The data set can be described thus: Inhibition of full length Escherichia coli His6-tagged LepB expressed in Escherichia coli C43(DE3) assessed as residual activity at 6.25 uM using dabcyl-VEVGGTATAGAFSRPGLE-(EDANS) as substrate preincubated for 10 mins followed by substrate addition measured for 2 hrs by FRET assay relative to control. Put shortly: as §1

Data set [8] has the same target. Put plainly: Inhibition of full length Escherichia coli His6-tagged LepB expressed in Escherichia coli C43(DE3) assessed as residual activity at 3.13 uM using dabcyl-VEVGGTATAGAFSRPGLE-(EDANS) as substrate preincubated for 10 mins followed by substrate addition measured for 2 hrs by FRET assay relative to control. Put shortly: as §1
The target is the same in data set [9]. The data set can be described thus: Inhibition of full length Escherichia coli His6-tagged LepB expressed in Escherichia coli C43(DE3) assessed as residual activity at 1.56 uM using dabcyl-VEVGGTATAGAFSRPGLE-(EDANS) as substrate preincubated for 10 mins followed by substrate addition measured for 2 hrs by FRET assay relative to control. The method in brief: as §1

The target is the same in data set [10]. The data set can be described thus: Inhibition of full length Escherichia coli His6-tagged LepB expressed in Escherichia coli C43(DE3) assessed as residual activity at 0.781 uM using dabcyl-VEVGGTATAGAFSRPGLE-(EDANS) as substrate preincubated for 10 mins followed by substrate addition measured for 2 hrs by FRET assay relative to control. Put shortly: as §1

The target is the same in data set [11]. Put plainly: Inhibition of full length Escherichia coli His6-tagged LepB expressed in Escherichia coli C43(DE3) assessed as residual activity at 0.391 uM using dabcyl-VEVGGTATAGAFSRPGLE-(EDANS) as substrate preincubated for 10 mins followed by substrate addition measured for 2 hrs by FRET assay relative to control. Put shortly:
as §1

The target is the same in data set [12]. The data set can be described thus: Inhibition of full length Escherichia coli His6-tagged LepB expressed in Escherichia coli C43(DE3) assessed as residual activity at 0.195 uM using dabcyl-VEVGGTATAGAFSRPGLE-(EDANS) as substrate preincubated for 10 mins followed by substrate addition measured for 2 hrs by FRET assay relative to control. Put shortly: as §1

For data set [13] the target is unchanged. The data set can be described thus: Inhibition of full length Escherichia coli His6-tagged LepB expressed in Escherichia coli C43(DE3) assessed as residual activity at 0.0977 uM using dabcyl-VEVGGTATAGAFSRPGLE-(EDANS) as substrate preincubated for 10 mins followed by substrate addition measured for 2 hrs by FRET assay relative to control. The method in brief: as §1

For data set [14] the target is unchanged. Put plainly: Inhibition of full length Escherichia coli His6-tagged LepB expressed in Escherichia coli C43(DE3) assessed as residual activity at 0.0488 uM using dabcyl-VEVGGTATAGAFSRPGLE-(EDANS) as substrate preincubated for 10 mins followed by substrate addition measured for 2 hrs by FRET assay relative to control. The method in brief:
as §1

For data set [15] the target is unchanged. Put plainly: Inhibition of full length Escherichia coli His6-tagged LepB expressed in Escherichia coli C43(DE3) assessed as residual activity at 0.0244 uM using dabcyl-VEVGGTATAGAFSRPGLE-(EDANS) as substrate preincubated for 10 mins followed by substrate addition measured for 2 hrs by FRET assay relative to control. The method in brief: as §1
Data set [16] has as its system Escherichia coli. Put plainly: Antibacterial activity against wild type Escherichia coli ATCC 25922 after 16 to 20 hrs by broth microdilution assay. Type of data set: functional. Put shortly: (§2)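 MIC by broth microdilution in cation-adjusted Mueller-Hinton II medium, following EUCAST and CLSI guidelines; panel of Gram-negative strains plus S. aureus ATCC 29213.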

Data set [17] deals with Escherichia coli. Put plainly: Antibacterial activity against Escherichia coli CH3130 harboring tolC deletion mutant after 16 to 20 hrs by broth microdilution assay. Type of data set: functional. Put shortly:
(§3)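 Broth microdilution MIC in cation-adjusted Mueller-Hinton II medium, following EUCAST and CLSI guidelines; tested on a panel of Gram-negative strains plus S. aureus ATCC 29213 (wild-type).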

Data set [18] relates to Escherichia coli. Put plainly: Antibacterial activity against Escherichia coli D22 harboring lpxC mutant after 16 to 20 hrs by broth microdilution assay. Type of data set: functional. The method in brief: as §3
Data set [19] deals with Pseudomonas aeruginosa. The data set can be described thus: Antibacterial activity against wild type Pseudomonas aeruginosa PAO1 after 16 to 20 hrs by broth microdilution assay. In kind it is functional. The method in brief:
as §2

The subject of data set [20] is Pseudomonas aeruginosa. Put plainly: Antibacterial activity against wild type Pseudomonas aeruginosa PAO750 harboring efflux defective mutant after 16 to 20 hrs by broth microdilution assay. Type of data set: functional. The method in brief: as §3
Data set [21] concerns Klebsiella pneumoniae. The data set can be described thus: Antibacterial activity against wild type Klebsiella pneumoniae […] after 16 to 20 hrs by broth microdilution assay. In kind it is functional. Put shortly: as §2
The test system of data set [22] is Staphylococcus aureus. Put plainly: Antibacterial activity against wild type Staphylococcus aureus ATCC 29213 after 16 to 20 hrs by broth microdilution assay. In kind it is functional. The method in brief: as §2
For data set [23], the system named is Acinetobacter baumannii. The data set can be described thus: Antibacterial activity against wild type Acinetobacter baumannii ATCC 19606 after 16 to 20 hrs by broth microdilution assay. Type of data set: functional. Put shortly: as §2
A short description of data set [24]: Cytotoxicity against human HepG2 cells assessed as reduction in cell viability after 72 hrs by fluorescein diacetate dye based fluorometric microculture assay. In kind it is toxicity. The method in brief:
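FMCA on HepG2 cells read at 72 h. Survival index (%) is fluorescence in test wells as percent of control cultures, with blank values subtracted. IC50 was obtained by non-linear regression of log concentration-effect curves.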

Signal peptidase I (Escherichia coli K-12), sequence (P00803 whole entry): as above

As to `CC(O)[C@H](NC(=O)[C@@H]1CCCN1)C(=O)N[C@@H](C)C(=O)N[C@@H](CC(N)=O)C(=O)N[C@@H](C)B1O[C@@H]2C[C@@H]3C[C@@H](C3(C)C)[C@]2(C)O1` (single isomer, unassigned), it took 26 µM to reach half-maximal inhibition in data set [1] (IC50). The same compound had an inhibition in [2] above 50%. The Activity in [3] is 25.1%; in data set [4], 35.6%; in [5], 56.9%; in data set [6] it was 67.2%; in [7], 85.8%; in data set [8], 88.6%. Also, the Activity turned out to be 90.7% in data set [9]; 95% in [10]; 95% in data set [11]; 95.4% in data set [12]; 96% in data set [13]; 96.7% in data set [14]. For the same compound, the Activity in [15] was determined as 92.7%. Besides, the minimal inhibitory concentration (MIC) in data set [16], in data set [17], in [18], in [19], in data set [20] and in data set [21] was above 64 µg/mL each time. For the same compound, the MIC in data set [22] and in data set [23] was above 64 µg/mL each time. Also, the IC50 at 72 h in data set [24] is above 64 µM.
